The entries come from a sample that favours hits as a whole.
STK33 kinase inh = inhibitors of purified STK33 kinase, primary screen, biochemical, ADP-Glo luminescence, homogeneous, cell-free | MBP phosphorylation | actives 0.073% (n = 320,000) | inhibition, % at 10 µM | Serine/threonine-protein kinase 33 (Homo sapiens), Q9BYT3 | AID 2661, 2010;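 active = inhibition at or above 25%, using the most active replicate where run in duplicate; inactive = inhibition below 25%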
Target sequence (Q9BYT3 whole entry, looked up): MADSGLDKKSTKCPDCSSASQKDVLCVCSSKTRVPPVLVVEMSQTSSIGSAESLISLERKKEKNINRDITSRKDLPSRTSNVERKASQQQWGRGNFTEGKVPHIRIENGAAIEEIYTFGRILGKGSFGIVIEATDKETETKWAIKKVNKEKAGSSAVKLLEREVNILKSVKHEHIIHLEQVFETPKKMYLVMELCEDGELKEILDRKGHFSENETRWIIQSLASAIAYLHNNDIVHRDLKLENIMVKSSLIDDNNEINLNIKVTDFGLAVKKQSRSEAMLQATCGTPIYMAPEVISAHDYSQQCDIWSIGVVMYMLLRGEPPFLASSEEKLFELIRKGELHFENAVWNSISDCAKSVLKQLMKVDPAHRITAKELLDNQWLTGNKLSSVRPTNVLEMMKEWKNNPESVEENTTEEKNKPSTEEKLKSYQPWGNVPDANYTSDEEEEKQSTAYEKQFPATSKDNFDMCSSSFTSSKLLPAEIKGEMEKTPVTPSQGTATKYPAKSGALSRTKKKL
GSK3 alpha inh = blockers of GSK3A enzyme activity – biochemical, luminescence, cell-free homogeneous, HTS, primary screen | Glycogen synthase kinase-3 alpha (Homo sapiens), P49840 | GSK-3 alpha kinase, ADP-Glo luminescence, 60 min | inhibition, % at 10 µM | actives 0.1% (n = 320,000) | AID 2650, 2010;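 active = more than half of replicates show inhibition above 20%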;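 also: GST-tagged GSK-3 alpha with peptide substrate and 25 µM ATP; 0% = DMSO neutral wells and 100% = GW8510 positive control wells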
CDK5 inh = inhibitors of human CDK5/p35 kinase, primary screen, biochemical, single concentration; Cyclin-dependent kinase 5 (Homo sapiens) + Cyclin-dependent kinase 5 activator 1 (Homo …; Recombinant CDK5/p35, ADP-Glo luminescence, 60 min; inhibition, % at 10 µM; actives 0.01% (n = 330,000); AID 488839, 2010;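 active = highest replicate inhibition of at least 50% and at least 75% of replicates reaching 50%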;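 also: plate controls were DMSO neutral control for no effect and GW8510 at 10 µM for full effect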
GSK3beta inhib = human GSK3beta kinase inhibitors, primary screen, biochemical, cell-free homogeneous, HTS. Glycogen synthase kinase-3 beta (Homo sapiens), P49841. GST-GSK3beta kinase, ADP-Glo luminescence, 60 min; stronger effect = lower value. activity score (negative = inhibition), % at 10 µM. actives 0.038% (n = 300,000);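 active = more than half of replicate wells score below -50%, meaning over 50% inhibition versus plate controls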;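 also: 0% = median DMSO wells and -100% = median GW8510 positive control wells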
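Test system: GST-tagged human GSK3beta kinase, cell-free; evaluation: activity score scaled between in-plate DMSO and GW8510 controls; measured by: ADP-Glo luminescence; incubation: 60 min reaction, RT; benchmarks: DMSO and 20 µM GW8510; reagent: peptide substrate plus 25 µM ATP (final); medium: Tris/MgCl2 kinase buffer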
DYRK1A inh = rat Dyrk1A kinase inhibitors, primary screen, biochemical, single point, plate reader; inhibition, % at 12.5 µM; ADP-Glo luminescence, NFATc1 peptide; actives 0.43% (n = 310,000); AID 504441, 2011; in the data active = inhibition above about 50%;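 also: plate controls were vehicle with enzyme for no effect and no enzyme for full effect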
Dyrk1A artifact = ADP-Glo luciferase interference without Dyrk1A, dose response, artefact control for Dyrk1A inhibitor project, biochemical, luminescence, cherry-pick, set 02 | AC50, µM (series often up to 12 µM), inactives show at the top dose activity change, negative = inhibition | ADP-Glo luciferase artifact assay, no Dyrk1A | AID 588348, 2011 | 1,300 tested, under 10 active | shares compounds with DYRK1A inh;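 active = fitted half-maximal dose AC50 no more than ten times the top valid tested dose, with luminescence dropping as dose rises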
An asterisk follows results filed as active; x = no result given; + = active, no number.

SMILES	STK33 kinase inh	GSK3 alpha inh	CDK5 inh	GSK3beta inhib	DYRK1A inh	Dyrk1A artifact
Cn1cc(CCC(=O)N2CCC3(CC2)OCCO3)c2ccccc21	0	-2	2	8	-3	x
O=C1CN=C(c2ccccc2)c2ccccc2N1	0	9	4	-1	1	x
CN1CCC(O)(c2ccc(Cl)cc2)C(C(=O)c2ccc(Cl)cc2)C1 (centres undefined)	-1	-1	-1	2	1	x
COc1cc2c(cc1O)CC1c3c(cc(O)c(OC)c3-2)CCN1C (centres undefined)	7	14	2	-1	70*	11%
N#C/C(=C\c1ccc(O)cc1)C(=O)O	x	x	0	x	76*	12%
Cc1nc2c(=O)n(C)c(=O)nc-2n(C)n1	-2	7	3	-23	76*	9%
N#Cc1cn(C2OC(CO)C(O)C2O)c2ncnc(N)c12 (centres undefined)	x	x	1	x	2	x
COc1ccc2c(c1)/C(=C/c1cnc[nH]1)C(=O)N2	58*	81*	+	-89*	83*	15%
ClCCN(CCCl)c1ccc(-n2cnc3c(Cl)ncnc32)cc1	x	x	-1	x	x	x
COC(=O)C1=C(c2ccccc2OCc2ccccc2)C[C@@H]2CC[C@H]1N2C(=O)NCc1ccc(C(C)(C)C)cc1	-1	-4	-1	x	-2	x
CN1CCc2cc(O)cc3c2[C@H]1Cc1ccc(O)c(O)c1-3	5	17	1	-9	14	x
Oc1cc(O)cc(/C=C/c2ccc(O)cc2O)c1	54*	22	3	x	x	x
CCCCn1c(O)c(C=NCCCn2ccnc2)c(=O)[nH]c1=O	0	68*	0	0	-6	x
O=c1c2ccccc2[nH]c(=S)n1-c1cccnc1	0	-3	x	-1	x	x
CC(=NCCCn1ccnc1)c1c(O)n(-c2ccccc2)c(=O)[nH]c1=O	0	23	1	-11	x	x
Cc1cccc(-n2c(O)c(/C=C3/C(c4ccccc4)=Nc4ccccc43)c(=O)[nH]c2=O)c1	1	3	0	1	60*	10%

Assay outcomes from PubChem BioAssay.
